From ChEMBL document CHEMBL3826876, “Toward the Development of Specific G-Quadruplex Binders: Synthesis, Biophysical, and Biological Studies of New Hydrazone Derivatives” (J Med Chem, 2016)
Values belong to the compound of their own block, whether it stands above or below them. Calls of active or inactive are those of the source. No cut-off for these calls is given here.

Assays:
[1] = test system: U2OS; assay: Cytotoxicity against human U2OS cells assessed as cell killing after 1 hr by MTT assay; assay type: functional, cell-based
Summary of the method: (§1)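 U2OS and HCT116 in DMEM with 10% FBS, 1% L-glutamine, seeded at 40000 cells/ml; 24 h later exposed for 1 h or 24 h, then drug-free medium 1-2 days. MTT 1 h at 37 °C, DMSO solubilisation, absorbance 595 nm. IC50 by linear regression; two independent experiments in triplicate, mean ± SE.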

[2] = Cytotoxicity against human HCT116 cells assessed as cell killing after 1 hr by MTT assay; assay type: functional, cell-based; details: HCT-116, 1 h; summary of the method: as §1
[3] = test system: U2OS; assay: Cytotoxicity against human U2OS cells assessed as cell killing after 24 hrs by MTT assay; assay type: functional, cell-based; summary of the method: as §1
[4] = Cytotoxicity against human HCT116 cells assessed as cell killing after 24 hrs by MTT assay; assay type: functional, cell-based; details: HCT-116, 24 h; summary of the method: as §1
[5] = test system: U2OS; assay: Stabilization of nuclear G-quadruplex DNA in human U2OS cells at 2 to 10 uM after 24 hrs by DAPI staining based immunofluorescence assay; assay type: cell-based
Summary of the method: (§2)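 U2OS seeded at 100000 cells/ml, treated 24 h after seeding for 24 h; fixed methanol:acetic acid 3:1, 0.1% Triton X-100, 2% milk block. Stained with in-house His-purified BG4, anti-FLAG, Alexa 488 anti-rabbit; nuclei DAPI. Per-cell signal as corrected total cell fluorescence; Student's t test.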

[6] = Binding affinity to synthetic telomere 23 parallel G-quadruplex DNA assessed as change in melting temperature at 4 mol equiv in presence of 100 mM KCl buffer by circular dichroism spectroscopic analysis
Summary of the method: (§3)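 CD melting, 20-100 °C at 1 °C/min, signal at 264 (parallel), 290 (antiparallel) or 280 nm (duplex). G4 DNA 10 µM or duplex 15 µM, folded by heating at 90 °C 5 min and slow cooling, in 10 mM potassium phosphate (c-kit1, Tel23, Tel26) or lithium phosphate (Tel23-p, ds12) pH 7.0 with 100 mM KCl. Ligand 4 equiv; Tm by curve fit, ΔTm vs DNA alone; duplicate average.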

[7] = Binding affinity to synthetic c-MYC G-quadruplex DNA assessed as change in melting temperature at 4 mol equiv in presence of 20 mM KCl buffer by circular dichroism spectroscopic analysis
[8] = Effect on synthetic telomere 23 G-quadruplex DNA topology at 4 mol equiv by circular dichroism spectroscopic analysis
Summary of the method: (§4)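 CD spectra at 20 °C, 230-360 nm, 3 scans averaged, baseline subtracted; 10 µM G4 or 15 µM duplex in potassium- or lithium-phosphate pH 7.0 buffers with 100 mM KCl (c-kit2, c-myc: 5 mM potassium phosphate, 20 mM KCl); ligand 4 molar equiv added to folded DNA from 6 mM DMSO stock.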

[9] = Effect on synthetic c-KIT1 G-quadruplex DNA topology at 4 mol equiv by circular dichroism spectroscopic analysis; summary of the method: as §4
[10] = Effect on synthetic c-KIT2 G-quadruplex DNA topology at 4 mol equiv by circular dichroism spectroscopic analysis; summary of the method: as §4
[11] = Effect on synthetic c-MYC G-quadruplex DNA topology at 4 mol equiv by circular dichroism spectroscopic analysis; summary of the method: as §4
[12] = Effect on synthetic telomere 23 parallel G-quadruplex DNA topology at 4 mol equiv by circular dichroism spectroscopic analysis; summary of the method: as §4
[13] = Effect on synthetic telomere 26 G-quadruplex DNA topology at 4 mol equiv by circular dichroism spectroscopic analysis; summary of the method: as §4
[14] = Effect on synthetic self-complementary DNA 12-mer duplex topology at 4 mol equiv in presence of K+ ions by circular dichroism spectroscopic analysis; summary of the method: as §4
[15] = Binding affinity to synthetic c-KIT1 G-quadruplex DNA assessed as change in melting temperature at 4 mol equiv in presence of 100 mM KCl buffer by circular dichroism spectroscopic analysis; summary of the method: as §3
[16] = Binding affinity to synthetic c-KIT2 G-quadruplex DNA assessed as change in melting temperature at 4 mol equiv in presence of 20 mM KCl buffer by circular dichroism spectroscopic analysis
Summary of the method: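 CD melting as for other targets (20-100 °C, 1 °C/min, 10 µM folded G4, ligand 4 equiv), but in 5 mM potassium phosphate with 20 mM KCl; c-kit2 read at 264 nm as parallel G4. ΔTm from fitted Tm, duplicate average.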

[17] = Binding affinity to synthetic telomere 23 G-quadruplex DNA assessed as change in melting temperature at 4 mol equiv in presence of 100 mM KCl buffer by circular dichroism spectroscopic analysis; summary of the method: as §3
[18] = Binding affinity to synthetic telomere 26 G-quadruplex DNA assessed as change in melting temperature at 4 mol equiv in presence of 100 mM KCl buffer by circular dichroism spectroscopic analysis; summary of the method: as §3
[19] = Binding affinity to synthetic self-complementary DNA 12-mer duplex assessed as change in melting temperature at 4 mol equiv in presence of 100 mM KCl buffer by circular dichroism spectroscopic analysis; summary of the method: as §3
[20] = organism: Homo sapiens; assay: Binding affinity to human 5'-FAM/3'-TAMRA labeled telomere 21 G-quadruplex DNA assessed as increase in melting temperature by FRET assay
Summary of the method: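 FRET melting screen in 60 mM potassium cacodylate pH 7.4, labelled probe 400 nM annealed at 85 °C for 10 min; ligands at various concentrations up to 20 µM, diluted from 10 mM DMSO stock via 10 mM HCl. Excitation 450-495 nm, emission 515-545 nm, 30-100 °C in 0.5 °C steps with 30 s hold; ΔTm by curve fitting, triplicate.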

[21] = test system: U2OS; assay: Stabilization of nuclear G-quadruplex DNA in human U2OS cells at 10 uM after 24 hrs by DAPI staining based immunofluorescence assay; assay type: cell-based; summary of the method: as §2

SMILES: O=Cc1c(-c2ccccc2)nc2n1ccc1nc(-c3ccccc3)c(C=O)n12
- IC50 [1]: 45.2 µM
- IC50 [2]: 16.8 µM
- IC50 [3]: 9.16 µM
- IC50 [4]: 4.06 µM
- Activity [5]: inactive

- ΔTm [6]: > 20 °C
- ΔTm [7]: > 20 °C
- Activity [8]: inactive
- Activity [9]: inactive
- Activity [10]: inactive
- Activity [11]: inactive
- Activity [12]: inactive
- Activity [13]: inactive
- Activity [14]: inactive
- ΔTm [15]: > 15 °C
- ΔTm [16]: > 20 °C
- ΔTm [17]: -10 °C
- ΔTm [18]: -4.5 °C
- ΔTm [19]: 0.1 °C
- Activity [20]: Active
SMILES: N=C(N)N/N=C/c1c(-c2ccccc2)nc2ccn3c(/C=N/N=C(N)N)c(-c4ccccc4)nc3n12
- Activity [21]: Active
